Data set [1] is described as follows: Cytotoxicity against human HGF cells. The class given is cell-based.
A short description of data set [2]: Cytotoxicity against human HPC cells. The format is cell-based.
Data set [3] is described as follows: Cytotoxicity against human HPLF cells. The format is cell-based.
Data set [4] has as its system HL-60. The data set is described as follows: Selectivity index, ratio of CC50 for human normal cells to CC50 for human HL60 cells. The class given is functional. Summed up:
(§1)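 Ratio of the mean CC50 over three normal human lines (HGF gingival fibroblasts, HPC pulp cells, HPLF periodontal ligament fibroblasts) to the CC50 for the given tumor line. Each CC50 is the mean of two independent determinations.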

Data set [5] has as its system HSC-2. The data set is described as follows: Selectivity index, ratio of CC50 for human normal cells to CC50 for human HSC2 cells. The class given is functional. In outline: as §1
Data set [6] has as its system HSC-4. The data set is described as follows: Selectivity index, ratio of CC50 for human normal cells to CC50 for human HSC4 cells. The class given is functional. In outline: as §1
For data set [7], the system named is HL-60. The data set is described as follows: Cytotoxicity against human HL60 cells. The format is functional. In outline: (§2)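 Each value is the mean of two independent determinations.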
For data set [8], the system named is HSC-2. The data set is described as follows: Cytotoxicity against human HSC2 cells. The class given is functional. In outline: as §2
For data set [9], the system named is HSC-4. The data set is described as follows: Cytotoxicity against human HSC4 cells. The format is functional. In outline: as §2

Results on 16 compounds are retold here after ChEMBL document CHEMBL1156843, “3,5-Bis(benzylidene)-1-[4-2-(morpholin-4-yl)ethoxyphenylcarbonyl]-4-piperidone hydrochloride: a lead tumor-specific cytotoxin which induces apoptosis and autophagy” (Bioorg Med Chem Lett, 2010).

Molecules are shown by their SMILES. A value given as a limit tells only on which side of the number the result lay.

For orientation: CC50 means the concentration at which the toxic effect on the cells reaches its halfway point. A higher CC50 goes with lower toxicity to the cells. Take `Cl.O=C1/C(=C/c2ccc(Cl)cc2)CN(C(=O)c2ccc(OCCN3CCCCC3)cc2)C/C1=C\c1ccc(Cl)cc1`: the CC50 was over 400 µM in [1], over 400 µM in [2] and 340 µM in data set [3]. For the same compound, the “Selectivity Index” value in the data set on HL-60 [4] is given as over 6; with HSC-2 [5], over 3.5; in the data set with HSC-4 [6], over 7.9.

`Cl.O=C1/C(=C/c2ccc(Cl)cc2)CN(C(=O)c2ccc(OCCN3CCOCC3)cc2)C/C1=C\c1ccc(Cl)cc1`: the 50% cytotoxic concentration (CC50) in [1] is 400 µM; in data set [2], over 400 µM; in data set [3], 360 µM; in the data set with HL-60 [7] it was 36 µM; in the data set on HSC-2 [8] it was 71 µM; in the data set with HSC-4 [9], 18 µM. In addition, the Selectivity Index in the data set with HL-60 [4] was over 11; in the data set on HSC-2 [5], over 5.5; in the data set with HSC-4 [6], over 22.

Turning to `CC[N+](C)(CC)CCOc1ccc(C(=O)N2C/C(=C\c3ccc(C)cc3)C(=O)/C(=C/c3ccc(C)cc3)C2)cc1.[I-]`, the 50% cytotoxic concentration (CC50) in data set [1] came out at 34 µM; in data set [2], 29 µM; in data set [3], 8.3 µM; in the data set with HL-60 [7] it was 16 µM; with HSC-2 [8], 17 µM; with HSC-4 [9] it was 17 µM. The “Selectivity Index” value in the data set on HL-60 [4] turned out to be 1.5; in the data set on HSC-2 [5], 1.4; in the data set with HSC-4 [6], 1.4.

Consider `CCN(CC)CCOc1ccc(C(=O)N2C/C(=C\c3ccc([N+](=O)[O-])cc3)C(=O)/C(=C/c3ccc([N+](=O)[O-])cc3)C2)cc1.Cl`, for which the CC50 in [1] is 5 µM; in data set [2] it was 4.5 µM; in data set [3] it was 5.9 µM. For the same compound, the “Selectivity Index” value came to 20 in the data set with HL-60 [4], 5.2 with HSC-2 [5] and 4.6 with HSC-4 [6].

In the case of `CC[N+](C)(CC)CCOc1ccc(C(=O)N2C/C(=C\c3ccc(Cl)cc3)C(=O)/C(=C/c3ccc(Cl)cc3)C2)cc1.[I-]`, the 50% cytotoxic concentration (CC50) is over 400 µM in data set [1]; over 400 µM in data set [2]; 9.4 µM in data set [3]; 64 µM with HL-60 [7]; over 400 µM in the data set with HSC-2 [8]; 220 µM with HSC-4 [9]. Also, the “Selectivity Index” value in the data set on HL-60 [4] is over 4.2; in the data set with HSC-2 [5], 0.7; in the data set with HSC-4 [6], over 1.2.

In the case of `Cl.O=C1/C(=C/c2ccc([N+](=O)[O-])cc2)CN(C(=O)c2ccc(OCCN3CCCCC3)cc2)C/C1=C\c1ccc([N+](=O)[O-])cc1`, the CC50 in data set [1] was 8 µM; in data set [2], 3.9 µM; in [3], 4.9 µM; with HL-60 [7], 0.29 µM; with HSC-2 [8], 0.86 µM; with HSC-4 [9], 0.9 µM. The “Selectivity Index” value stood at 19 in the data set with HL-60 [4], 6.5 in the data set with HSC-2 [5] and 6.2 in the data set on HSC-4 [6].

With `Cc1ccc(/C=C2\CN(C(=O)c3ccc(OCCN4CCOCC4)cc3)C/C(=C\c3ccc(C)cc3)C2=O)cc1.Cl`, the 50% cytotoxic concentration (CC50) was 10 µM in data set [1]; 49 µM in data set [2]; 12 µM in data set [3]; 1.2 µM with HL-60 [7]; 1.6 µM in the data set on HSC-2 [8]; 2 µM in the data set with HSC-4 [9]. Also, the “Selectivity Index” value with HL-60 [4] came out at 20; in the data set with HSC-2 [5], 15; with HSC-4 [6] it was 12.

As to `Cl.O=C1/C(=C/c2ccc([N+](=O)[O-])cc2)CN(C(=O)c2ccc(OCCN3CCOCC3)cc2)C/C1=C\c1ccc([N+](=O)[O-])cc1`, the 50% cytotoxic concentration (CC50) in data set [1] was determined as 12 µM; in [2] it was 8.2 µM; in data set [3], 9.3 µM; in the data set on HL-60 [7] it was 0.35 µM; in the data set with HSC-2 [8] it was 0.76 µM; with HSC-4 [9], 0.74 µM. For the same compound, the results for the “Selectivity Index” value in the data set on HL-60 [4], with HSC-2 [5] and in the data set with HSC-4 [6] were 28, 13 and 13, respectively.

In the case of `CCN(CC)CCOc1ccc(C(=O)N2C/C(=C\c3ccccc3)C(=O)/C(=C/c3ccccc3)C2)cc1.Cl`, the cytotoxic concentration (CC50) in data set [1] is 4.2 µM; in data set [2], 12 µM; in data set [3], 6 µM; in the data set with HL-60 [7] it was 0.61 µM; in the data set on HSC-2 [8], 3.1 µM; with HSC-4 [9], 2 µM. For the same compound, the “Selectivity Index” value amounted to 12 in the data set on HL-60 [4], 2.4 in the data set on HSC-2 [5] and 3.7 in the data set with HSC-4 [6].

Regarding `Cc1ccc(/C=C2\CN(C(=O)c3ccc(OCCN(C)C)cc3)C/C(=C\c3ccc(C)cc3)C2=O)cc1.Cl`, the CC50 in data set [1] is 7.9 µM; in data set [2] it was 7.2 µM; in [3] it was 3.4 µM; with HL-60 [7], 0.85 µM; in the data set on HSC-2 [8], 1.4 µM; in the data set on HSC-4 [9] it was 2.1 µM. Further, the “Selectivity Index” value in the data set with HL-60 [4] amounted to 7.3; with HSC-2 [5], 4.4; with HSC-4 [6], 3.

On to `CN(C)CCOc1ccc(C(=O)N2C/C(=C\c3ccc(Cl)cc3)C(=O)/C(=C/c3ccc(Cl)cc3)C2)cc1.Cl`, for which the 50% cytotoxic concentration (CC50) in data set [1] was determined as 23 µM; in data set [2], 11 µM; in data set [3], 4.3 µM; in the data set with HL-60 [7], 1.7 µM; in the data set on HSC-2 [8], 2.3 µM; with HSC-4 [9], 1.8 µM. Further, the “Selectivity Index” value came out at 7.5 in the data set with HL-60 [4], 5.6 in the data set with HSC-2 [5] and 7.1 in the data set on HSC-4 [6].

As to `N[C@@H](Cc1ccc(N(CCCl)CCCl)cc1)C(=O)O`, the CC50 in data set [1], in data set [2] and in data set [3] was over 200 µM each time. The “Selectivity Index” value was over 33 in the data set with HL-60 [4], over 5.7 in the data set with HSC-2 [5] and over 2.5 in the data set with HSC-4 [6].

For `CC[N+](C)(CC)CCOc1ccc(C(=O)N2C/C(=C\c3ccc([N+](=O)[O-])cc3)C(=O)/C(=C/c3ccc([N+](=O)[O-])cc3)C2)cc1.[I-]`, the CC50 was found to be 93 µM in [1]; 130 µM in [2]; 13 µM in [3]; 29 µM in the data set on HL-60 [7]; 67 µM in the data set with HSC-2 [8]; 61 µM in the data set on HSC-4 [9]. For the same compound, the “Selectivity Index” value is 2.7 with HL-60 [4], 1.2 with HSC-2 [5] and 1.3 in the data set with HSC-4 [6].

In the case of `CN(C)CCOc1ccc(C(=O)N2C/C(=C\c3ccccc3)C(=O)/C(=C/c3ccccc3)C2)cc1.Cl`, the 50% cytotoxic concentration (CC50) amounted to 3.6 µM in data set [1]; 13 µM in data set [2]; 8.9 µM in data set [3]; 1 µM with HL-60 [7]; 3.8 µM in the data set with HSC-2 [8]; 2.1 µM in the data set with HSC-4 [9]. Also, the entries for the “Selectivity Index” value with HL-60 [4], in the data set with HSC-2 [5] and with HSC-4 [6] were 8.5, 2.2 and 4.1, respectively.

For the compound `CCN(CC)CCOc1ccc(C(=O)N2C/C(=C\c3ccc(Cl)cc3)C(=O)/C(=C/c3ccc(Cl)cc3)C2)cc1.Cl`, the CC50 in data set [1] is 230 µM; in [2] it was over 400 µM; in [3], over 400 µM. For the same compound, the “Selectivity Index” value in the data set with HL-60 [4] is given as over 7.5; in the data set on HSC-2 [5], over 2.1; in the data set with HSC-4 [6], over 10.

For the compound `CCN(CC)CCOc1ccc(C(=O)N2C/C(=C\c3ccc(C)cc3)C(=O)/C(=C/c3ccc(C)cc3)C2)cc1.Cl`, the half-maximal cytotoxic concentration (CC50) in data set [1] is 3.6 µM; in [2], 9.3 µM; in [3] it was 4.6 µM. Also, the “Selectivity Index” value in the data set on HL-60 [4] was determined as 7.3; in the data set on HSC-2 [5], 2.6; in the data set on HSC-4 [6] it was 2.5.
